Test results published in ChEMBL document CHEMBL4007382 (Eur J Med Chem, 2017).

How the values were obtained:
[1] = target: Acetylcholinesterase (Electrophorus electricus, UniProt O42275); test: Inhibition of electric eel AChE using S-acetylthiocholine iodide as substrate preincubated for 60 mins followed by substrate addition measured after 5 mins by Ellman's method
[2] = target: Cholinesterase (Equus caballus, UniProt P81908); test: Inhibition of equine serum BuChE using S-butyrylthiocholine iodide as substrate preincubated for 60 mins followed by substrate addition measured after 5 mins by Ellman's method
Method in brief: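 Equine serum BChE (0.1 U/mL) in 100 mM sodium phosphate, pH 8, was preincubated at 37°C for 60 min with seven inhibitor concentrations (top 1×10^-5 M; stocks in acetonitrile:water 1:9). Added mix contained BTCh 2.5 mM and DTNB 3.4 mM. A412 was read for 5 min at 37°C, with enzyme-free blank subtracted. Triplicates.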

Sequence of Cholinesterase (P81908 whole entry): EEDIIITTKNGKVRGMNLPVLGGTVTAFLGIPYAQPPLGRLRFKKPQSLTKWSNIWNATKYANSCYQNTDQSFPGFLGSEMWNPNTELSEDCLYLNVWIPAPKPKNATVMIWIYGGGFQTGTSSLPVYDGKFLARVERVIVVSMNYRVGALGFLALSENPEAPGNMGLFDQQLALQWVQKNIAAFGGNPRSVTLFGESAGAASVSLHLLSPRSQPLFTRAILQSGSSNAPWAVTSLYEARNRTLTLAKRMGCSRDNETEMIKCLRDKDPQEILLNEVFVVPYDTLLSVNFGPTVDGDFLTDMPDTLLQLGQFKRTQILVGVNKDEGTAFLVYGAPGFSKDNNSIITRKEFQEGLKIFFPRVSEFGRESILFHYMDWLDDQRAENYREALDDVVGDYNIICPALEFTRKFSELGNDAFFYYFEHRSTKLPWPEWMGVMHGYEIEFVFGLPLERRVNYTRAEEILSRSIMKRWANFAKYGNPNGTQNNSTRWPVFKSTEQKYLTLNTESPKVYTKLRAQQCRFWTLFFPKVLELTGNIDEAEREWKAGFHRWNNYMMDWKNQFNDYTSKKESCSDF
Sequence of Acetylcholinesterase (O42275 whole entry): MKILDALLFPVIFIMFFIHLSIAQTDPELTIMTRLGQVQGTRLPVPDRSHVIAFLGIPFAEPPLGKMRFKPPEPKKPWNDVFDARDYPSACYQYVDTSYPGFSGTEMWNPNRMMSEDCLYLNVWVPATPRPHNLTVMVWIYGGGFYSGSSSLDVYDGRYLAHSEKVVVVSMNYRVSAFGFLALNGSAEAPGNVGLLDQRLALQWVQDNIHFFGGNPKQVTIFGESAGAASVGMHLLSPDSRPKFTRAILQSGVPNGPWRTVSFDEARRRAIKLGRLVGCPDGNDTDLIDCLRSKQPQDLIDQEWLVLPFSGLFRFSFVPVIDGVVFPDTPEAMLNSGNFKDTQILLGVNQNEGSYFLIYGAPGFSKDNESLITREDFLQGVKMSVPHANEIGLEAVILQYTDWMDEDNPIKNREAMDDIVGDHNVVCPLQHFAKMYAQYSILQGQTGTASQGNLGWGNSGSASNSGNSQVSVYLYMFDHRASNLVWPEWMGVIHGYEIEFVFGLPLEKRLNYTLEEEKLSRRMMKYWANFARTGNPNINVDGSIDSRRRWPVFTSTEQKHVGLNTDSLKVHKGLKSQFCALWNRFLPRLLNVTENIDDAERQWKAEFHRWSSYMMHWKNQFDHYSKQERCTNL

Structure (SMILES) | IC50 [1] | IC50 [2]
CN(C)C(=O)Oc1cc(OC(=O)N(C)C)cc(C(O)CN2CCCCC2)c1 (stereo not given) | > 100000 nM | 100 nM
CN(C)C(=O)Oc1cc(OC(=O)N(C)C)cc(C(O)CNc2ccccc2)c1 (stereo not given) | > 100000 nM | 2400 nM
CN(C)C(=O)Oc1cc(OC(=O)N(C)C)cc(C(O)CNC2CCCCC2)c1 (stereo not given) | > 100000 nM | 224 nM
CN(C)C(=O)Oc1cc(OC(=O)N(C)C)cc(C(O)CNC(C)(C)c2ccccc2)c1 (stereo not given) | > 100000 nM | 476 nM
CN(C)C(=O)Oc1cc(OC(=O)N(C)C)cc(C(O)CN2CCCC2)c1 (stereo not given) | 41300 nM | 253 nM
CCN(C)C(=O)Oc1cc(OC(=O)N(C)CC)cc(C(O)CNC(C)(C)C)c1 (stereo not given) | > 100000 nM | 113 nM
C#Cc1cccc(NCC(O)c2cc(OC(=O)N(C)C)cc(OC(=O)N(C)C)c2)c1 (stereo not given) | > 100000 nM | 686 nM
CN(C)C(=O)Oc1cc(OC(=O)N(C)C)cc(C(O)CNc2ccc(I)cc2)c1 (stereo not given) | > 100000 nM | 4700 nM
CCN(C)C(=O)Oc1cc(OC(=O)N(C)CC)cc(C(O)CN2CCCCC2)c1 (stereo not given) | > 100000 nM | 108 nM
CN(C)C(=O)Oc1cc(OC(=O)N(C)C)cc(C(O)CNC2CCCC2)c1 (stereo not given) | 65900 nM | 130 nM
